PubChem BioAssay
Active and inactive are the calls of the source.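 How the source made its calls: active means calcium signal cut by more than 3 SD below the full-agonist control yet still positive, in both repeats and the earlier primary screen; inactive means the rest.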

molecular target: Short transient receptor potential channel 4 (Mus musculus) (UniProt Q9QUQ5); test: blockers of DAMGO-evoked TRPC4 calcium flux – cell-based, Fluo4, HEK293 TRPC4beta/mu-opioid, confirmation (AID 2636); conditions: at 10 µM
Sequence (Q9QUQ5 whole entry, looked up): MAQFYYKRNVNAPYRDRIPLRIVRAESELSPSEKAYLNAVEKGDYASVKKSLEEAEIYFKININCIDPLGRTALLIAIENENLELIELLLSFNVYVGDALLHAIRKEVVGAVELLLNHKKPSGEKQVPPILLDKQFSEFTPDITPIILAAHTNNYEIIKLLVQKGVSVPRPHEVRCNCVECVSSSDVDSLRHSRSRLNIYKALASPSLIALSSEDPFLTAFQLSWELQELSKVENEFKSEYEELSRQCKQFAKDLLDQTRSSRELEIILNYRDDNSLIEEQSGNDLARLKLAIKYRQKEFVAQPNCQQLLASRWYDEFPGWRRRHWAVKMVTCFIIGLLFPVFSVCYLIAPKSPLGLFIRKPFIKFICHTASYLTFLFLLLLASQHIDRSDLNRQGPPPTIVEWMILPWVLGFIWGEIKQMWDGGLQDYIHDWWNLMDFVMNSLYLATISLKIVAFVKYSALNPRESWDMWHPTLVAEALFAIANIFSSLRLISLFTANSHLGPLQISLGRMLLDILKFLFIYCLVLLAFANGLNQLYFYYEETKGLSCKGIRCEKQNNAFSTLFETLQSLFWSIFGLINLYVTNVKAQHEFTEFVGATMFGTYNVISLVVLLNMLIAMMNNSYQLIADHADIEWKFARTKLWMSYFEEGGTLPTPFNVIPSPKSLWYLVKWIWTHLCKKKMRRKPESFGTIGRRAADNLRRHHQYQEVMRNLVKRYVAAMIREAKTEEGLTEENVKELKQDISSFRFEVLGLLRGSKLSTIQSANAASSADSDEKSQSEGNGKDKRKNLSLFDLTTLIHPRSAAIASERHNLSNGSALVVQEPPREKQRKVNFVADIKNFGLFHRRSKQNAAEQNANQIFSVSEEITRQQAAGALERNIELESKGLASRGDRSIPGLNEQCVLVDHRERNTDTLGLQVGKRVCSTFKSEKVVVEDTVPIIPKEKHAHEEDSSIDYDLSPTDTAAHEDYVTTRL
How it was run: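 test system = TRPC4beta/mu-opioid receptor HEK293 cells | compound dosing = one dose, 10 µM final | times = dye 45 min at room temperature, compound 110 s, submaximal DAMGO 110 s | signal = kinetic fluorescence of Fluo4 calcium-sensitive dye, calcium influx | controls = no-compound wells and DAMGO maximal-stimulus wells | replication = duplicate wells for each compound, averaged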

outcome, inactive:
CC(C)c1ccc(NC(=S)N(C)CCc2ccccn2)cc1, CCN1CCN(c2ccc(S(=O)(=O)N3CCCCC3)cc2NC(=O)COc2ccccc2)CC1, COC(=O)c1ccccc1N=Nc1c(N)[nH][nH]c1=O, CCc1nc(NCCc2ccccn2)c2nnn(Cc3ccccc3F)c2n1, COC(=O)c1ccc(N2CCN(C)CC2)c(NC(=O)COc2ccccc2)c1, CCC1(c2ccc(F)cc2)NC(=O)N(CC(=O)c2cc(C)n(C3CC3)c2C)C1=O (stereo not given), CCOC(=O)C1(CC2CCCCO2)CCN(Cc2c(C)cc(C)cc2-n2cccn2)CC1 (stereo not given), Cc1ccc(Cl)cc1NC(=O)CNCC(c1ccccc1)N(C)C (stereo not given), CCOC(=O)C1(CCOc2ccccc2)CCN(Cc2ccc3c(c2)OCCO3)CC1, CCOc1ccccc1CN1CCNC(=O)C1CC(=O)N(C)CCc1ccccn1 (stereo not given), CN(CCc1ccccn1)C(=O)CC1C(=O)NCCN1Cc1ccccc1C(F)(F)F (stereo not given), Cc1ccc(C)c(OCCCCCn2ccnc2)c1, O=C(C1CCCN(Cc2ccccc2F)C1)N1CCc2ccccc2C1 (stereo not given), CCOC(=O)C1(CCCc2ccccc2)CCN(Cc2cn(CC)nc2C)CC1, NCCSc1c(-c2ccc(Cl)cc2)[nH]c2ccccc12, CN(C)CCCN(C(=O)c1ccc(C(=O)c2ccccc2)cc1)c1nc2ccc(F)cc2s1, COc1ccc(-c2nn(-c3ccccc3)cc2CNCc2cccnc2)c(F)c1, Cc1cc(Br)ccc1OCCn1ccnc1, C=CCn1c(CCNC(=O)C(C)(C)C)nc2ccccc21, Cc1cc(Cl)cc(C)c1OCCCCn1ccnc1, Cc1sc2nc(CSc3ccccc3)nc(NCCN(C)C)c2c1C, CCN1CCN(c2c(S(=O)(=O)c3ccc(C)c(C)c3)cnc3ccc(F)cc23)CC1, Cc1ccc(C)c(OCCCCn2ccnc2)c1, Cc1ccccc1NC(=S)NCCc1ccccn1, CN(C)C(CNC(=O)Cc1cccc(C(F)(F)F)c1)c1ccco1 (stereo not given), CCOc1ccccc1CN1CCNC(=O)C1CC(=O)NCCc1ccccn1 (stereo not given), CCOc1ccc2ncc(C(=O)c3ccc(OC)cc3)c(N3CCN(CC)CC3)c2c1, Cc1cc(NC(=O)CN2CCc3ccccc3C2)nc2c1c(=O)oc1ccccc12, Cc1ccccc1C(=O)NNC(=S)NC(=O)c1ccccc1, CCOC(=O)C1CCCN(C(c2ccccn2)c2c(C)[nH]c3ccccc23)C1 (stereo not given), COc1cc(/C=C/C(=O)c2ccc3c(c2)OCO3)cc(Cl)c1O, CN(C)C(CNC(=O)/C=C/c1cccc(Cl)c1)c1ccccc1 (stereo not given), COc1ccc(C(=O)NC(=S)NNC(=O)c2c(-c3ccccc3)noc2C)cc1, O=S(=O)(c1ccc(Cl)cc1)N1CCN2CCCC2C1 (stereo not given), Cc1ccc(-n2cc(CNCC3CC(=O)N(C4CC4)C3)c(-c3cccc(C)c3)n2)cc1 (stereo not given), CCCCCSc1nnc2c(n1)OC(c1cccn1C)N(C(C)=O)c1ccccc1-2 (stereo not given), CCCCC(c1nnnn1CC1CCCO1)N1CCN(c2nc3ccccc3s2)CC1 (stereo not given), CCN(CCCNS(=O)(=O)c1cc(-c2cc(C)no2)ccc1C)Cc1ccccc1, COc1ccc(-c2nc(CN3CCC(C(=O)NC4CCCC4)CC3)c(C)o2)cc1OC, CCN(CC)CCSc1nc2ccc(OC)cc2[nH]1
